pIC50: −log10 of the molar value.
How the values were obtained:
[1] = target: T1, Tyrosyl-DNA phosphodiesterase 1 (Homo sapiens, UniProt Q9NUW8); assay: Inhibition of recombinant Tdp1 (unknown origin) using 5'-(5,6 FAM-aac gtc agg gtc ttc c-BHQ1)-3' as substrate measured every 55 secs for 8 mins by fluorimetric assay
A549 [2] = assay: Potentiation of topotecan-induced cytotoxicity against human A549 cells assessed as topotecan CC50 at 1 uM after 72 hrs by MTT assay (reference value: 111 +/- 27 nM); assay type: functional; details: A549, 72 h
Tdp1 [3] = assay: Selectivity index, ratio of CC50 for human A549 cells to IC50 for recombinant Tdp1 (unknown origin) using 5'-(5,6 FAM-aac gtc agg gtc ttc c-BHQ1)-3' as substrate; assay type: toxicity; details: A549 cells (CC50) and recombinant Tdp1 (IC50), probe 5'-(5,6 FAM-aac gtc agg gtc ttc c-BHQ1)-3'
[4] = Cytotoxicity against HEK293 cells after 72 hrs by MTT assay; assay type: cell-based; details: human
Outline: (§1)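 Cells seeded at ~2000 per well and grown 24 h at 37 °C, 5% CO2 in IMDM with 10% FBS plus penicillin/streptomycin. Then exposed to the compound (1 to 100 µM) for 72 h. Viability read by MTT as A570 versus DMSO control. CC50 interpolated from the dose-response curve. Mean ± SD of triplicates.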

[5] = Cytotoxicity against human A549 cells after 72 hrs by MTT assay; assay type: cell-based; outline: as §1
Tdp1 [6] = assay: Selectivity index, ratio of CC50 for HEK293 cells to IC50 for recombinant Tdp1 (unknown origin) using 5'-(5,6 FAM-aac gtc agg gtc ttc c-BHQ1)-3' as substrate; assay type: toxicity; details: human, HEK293 cells (CC50) and recombinant Tdp1 (IC50), probe 5'-(5,6 FAM-aac gtc agg gtc ttc c-BHQ1)-3'
[7] = target: T1, Tyrosyl-DNA phosphodiesterase 1; assay: Inhibition of recombinant Tdp1 (unknown origin) using 5'-([32P]-aac gtc agg gtc ttc c-BHQ1)-3' as substrate measured after 20 mins by electrophoresis method
[8] = target: T1, Tyrosyl-DNA phosphodiesterase 1; assay: Inhibition of recombinant Tdp1 (unknown origin) using 5'-([32P]-aac gtc agg gtc ttc c-tyrosine)-3' as substrate measured after 5 mins by electrophoresis method
HEK293 = assay: Potentiation of topotecan-induced cytotoxicity against HEK293 cells assessed as fold reduction in topotecan CC50 at 1 uM after 72 hrs by MTT assay relative to topotecan alone; assay type: cell-based; details: human, hek293, 72 h
Outline: (§2)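 A-549 or HEK-293 cells (~2000/well) preincubated 24 h at 37 °C in IMDM with 10% FBS, penicillin/streptomycin, 5% CO2. Then treated with varied topotecan concentrations with or without inhibitor at 1 µM for 72 h. Viability read by MTT (A570) against DMSO control. Topotecan CC50 interpolated from dose-response curves, mean ± SD of triplicates.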

A549 [9] = assay: Potentiation of topotecan-induced cytotoxicity against human A549 cells assessed as fold reduction in topotecan CC50 at 1 uM after 72 hrs by MTT assay relative to topotecan alone; assay type: functional; outline: as §2

T1 sequence (Q9NUW8 whole entry): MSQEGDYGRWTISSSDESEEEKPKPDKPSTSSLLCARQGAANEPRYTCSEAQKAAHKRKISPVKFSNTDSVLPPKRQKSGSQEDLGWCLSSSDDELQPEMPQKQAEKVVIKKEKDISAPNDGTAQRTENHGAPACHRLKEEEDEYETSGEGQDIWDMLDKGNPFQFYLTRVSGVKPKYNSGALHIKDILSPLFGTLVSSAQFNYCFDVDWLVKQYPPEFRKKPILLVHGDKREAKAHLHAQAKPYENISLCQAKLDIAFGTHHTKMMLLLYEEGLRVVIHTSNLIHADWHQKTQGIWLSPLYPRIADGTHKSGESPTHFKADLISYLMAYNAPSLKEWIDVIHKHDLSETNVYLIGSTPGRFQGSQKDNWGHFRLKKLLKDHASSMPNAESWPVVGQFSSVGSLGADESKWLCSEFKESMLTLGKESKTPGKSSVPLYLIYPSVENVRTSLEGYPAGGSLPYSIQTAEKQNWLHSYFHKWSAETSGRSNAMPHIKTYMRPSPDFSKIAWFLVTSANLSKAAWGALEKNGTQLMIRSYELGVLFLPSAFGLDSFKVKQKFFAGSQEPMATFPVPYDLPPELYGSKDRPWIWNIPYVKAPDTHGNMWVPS

COc1ccccc1/C=C1\Oc2c(C)c(O)c3c(c2C1=O)OC1=CC(O)=C(C(C)=O)C(=O)[C@@]13C
pIC50 [1]: 6.41

CC(=O)C1=C(O)C=C2Oc3c4c(c(C)c(O)c3[C@@]2(C)C1=O)O/C(=C\c1ccc(Br)cc1)C4=O
CC50 (A549 [2]): 162 nM
selectivity ratio (Tdp1 [3]): 66.7
CC50 at 72 h [4]: 14600 nM
CC50 at 72 h [5]: 10000 nM
selectivity ratio (Tdp1 [6]): 97.3

CC(=O)C1=C(O)C=C2Oc3c4c(c(C)c(O)c3[C@@]2(C)C1=O)O/C(=C\c1ccncc1)C4=O
pIC50 [1]: 6.09

CC(=O)C1=C(O)C=C2Oc3c4c(c(C)c(O)c3[C@@]2(C)C1=O)O/C(=C\c1cccnc1)C4=O
pIC50 [1]: 6.35

CC(=O)C1=C(O)C=C2Oc3c4c(c(C)c(O)c3[C@@]2(C)C1=O)O/C(=C\c1sccc1C)C4=O
pIC50 [1]: 6.20

CC(=O)C1=C(O)C=C2Oc3c4c(c(C)c(O)c3[C@@]2(C)C1=O)O/C(=C\c1ccccc1)C4=O
pIC50 [1]: 6.14

CC(=O)C1=C(O)C=C2Oc3c4c(c(C)c(O)c3[C@@]2(C)C1=O)O/C(=C\c1ccc(C)s1)C4=O
pIC50 [1]: 6.08

CC(=O)C1=C(O)C=C2Oc3c4c(c(C)c(O)c3[C@@]2(C)C1=O)O/C(=C\c1ccccn1)C4=O
pIC50 [1]: 6.07

CC(=O)C1=C(O)C=C2Oc3c4c(c(C)c(O)c3[C@@]2(C)C1=O)O/C(=C\c1ccc(Cl)cc1)C4=O
pIC50 [1]: 5.91

CC(=O)C1=C(O)C=C2Oc3c4c(c(C)c(O)c3[C@@]2(C)C1=O)O/C(=C\c1ccc(O)cc1)C4=O
pIC50 [1]: 5.80

CC(=O)C1=C(O)C=C2Oc3c4c(c(C)c(O)c3[C@@]2(C)C1=O)O/C(=C\c1cc(Br)cc(Br)c1)C4=O
pIC50 [7]: 6.19
pIC50 [1]: 6.28
pIC50 [8]: 5.40

CC(=O)C1=C(O)C=C2Oc3c4c(c(C)c(O)c3[C@@]2(C)C1=O)O/C(=C\c1cc(Br)cs1)C4=O
pIC50 [1]: 6.22

CC(=O)C1=C(O)C=C2Oc3c4c(c(C)c(O)c3[C@@]2(C)C1=O)O/C(=C\c1ccc(Br)s1)C4=O
CC50 (A549 [2]): 47 nM
selectivity ratio (Tdp1 [3]): 138
fold change (FC) (HEK293): 2 to 4
fold change (FC) (A549 [9]): 2
pIC50 [1]: 7.20
CC50 at 72 h [4]: 15700 nM
CC50 at 72 h [5]: 8700 nM
selectivity ratio (Tdp1 [6]): 249

CC(=O)C1=C(O)C=C2Oc3c4c(c(C)c(O)c3[C@@]2(C)C1=O)O/C(=C\c1ccc(F)cc1)C4=O
pIC50 [1]: 6.01

CC(=O)C1=C(O)C=C2Oc3c4c(c(C)c(O)c3[C@@]2(C)C1=O)O/C(=C\c1ccc[nH]1)C4=O
pIC50 [1]: 5.44

CC(=O)C1=C(O)C=C2Oc3c4c(c(C)c(O)c3[C@]2(C)C1=O)O/C(=C\c1ccc(Br)s1)C4=O
pIC50 [1]: 7.09

COc1ccc(/C=C2\Oc3c(C)c(O)c4c(c3C2=O)OC2=CC(O)=C(C(C)=O)C(=O)[C@@]24C)cc1
CC50 (A549 [2]): 90 nM
selectivity ratio (Tdp1 [3]): 24.4
pIC50 [1]: 6.47
CC50 at 72 h [4]: 15800 nM
CC50 at 72 h [5]: 8300 nM
selectivity ratio (Tdp1 [6]): 46.5

CC(=O)C1=C(O)C=C2Oc3c4c(c(C)c(O)c3[C@@]2(C)C1=O)O/C(=C\c1ccco1)C4=O
pIC50 [1]: 5.26

COc1ccc(/C=C2\Oc3c(C)c(O)c4c(c3C2=O)OC2=CC(O)=C(C(C)=O)C(=O)[C@@]24C)cc1OC
pIC50 [1]: 5.99

CC(=O)C1=C(O)C=C2Oc3c4c(c(C)c(O)c3[C@@]2(C)C1=O)O/C(=C\c1ccc(C)o1)C4=O
CC50 (A549 [2]): 40 nM
selectivity ratio (Tdp1 [3]): > 300
fold change (FC) (A549 [9]): 2
pIC50 [1]: 6.80
CC50 at 72 h [4]: > 50000 nM
CC50 at 72 h [5]: > 50000 nM
selectivity ratio (Tdp1 [6]): > 300

CC(=O)C1=C(O)C=C2Oc3c4c(c(C)c(O)c3[C@@]2(C)C1=O)O/C(=C\C1CCCCC1)C4=O
pIC50 [1]: < 4.82

CC(=O)C1=C(O)C=C2Oc3c4c(c(C)c(O)c3[C@@]2(C)C1=O)O/C(=C\c1cc(C(C)(C)C)cc(C(C)(C)C)c1O)C4=O
CC50 (A549 [2]): 558 nM
selectivity ratio (Tdp1 [3]): 272
pIC50 [1]: 7.60
CC50 at 72 h [4]: 14500 nM
CC50 at 72 h [5]: 6800 nM

CC(=O)C1=C(O)C=C2Oc3c4c(c(C)c(O)c3[C@@]2(C)C1=O)O/C(=C\c1ccsc1)C4=O
pIC50 [1]: 5.48

CC(=O)C1=C(O)C=C2Oc3c4c(c(C)c(O)c3[C@@]2(C)C1=O)O/C(=C\c1cccs1)C4=O
pIC50 [1]: 6.05

CC(=O)C1=C(O)C=C2Oc3c4c(c(C)c(O)c3[C@@]2(C)C1=O)O/C(=C\c1ccoc1)C4=O
pIC50 [1]: 5.17

CC(=O)C1=C(O)C=C2Oc3c4c(c(C)c(O)c3[C@@]2(C)C1=O)O/C(=C\c1cccc(Br)c1)C4=O
CC50 (A549 [2]): 132 nM
selectivity ratio (Tdp1 [3]): 49.1
pIC50 [1]: 6.63
CC50 at 72 h [4]: 14500 nM
CC50 at 72 h [5]: 11400 nM
selectivity ratio (Tdp1 [6]): 62.5

CC(=O)C1=C(O)C=C2Oc3c4c(c(C)c(O)c3[C@]2(C)C1=O)O/C(=C\c1cc(C(C)(C)C)cc(C(C)(C)C)c1O)C4=O
pIC50 [1]: 7.19

CC(=O)C1=C(O)C=C2Oc3c4c(c(C)c(O)c3[C@@]2(C)C1=O)O/C(=C\c1ccccc1Br)C4=O
CC50 (A549 [2]): 48 nM
selectivity ratio (Tdp1 [3]): 19.8
fold change (FC) (A549 [9]): 2
pIC50 [1]: 6.64
CC50 at 72 h [4]: 15900 nM
CC50 at 72 h [5]: 4560 nM
selectivity ratio (Tdp1 [6]): 69.1

COc1ccc(/C=C2\Oc3c(C)c(O)c4c(c3C2=O)OC2=CC(O)=C(C(C)=O)C(=O)[C@@]24C)c(OC)c1OC
CC50 (A549 [2]): 48 nM
selectivity ratio (Tdp1 [3]): 13.5
fold change (FC) (A549 [9]): 2
pIC50 [1]: 6.47
CC50 at 72 h [4]: 20000 nM
CC50 at 72 h [5]: 4600 nM
selectivity ratio (Tdp1 [6]): 58.8
